Screening data (PubChem)
Shown are actives, neighbours in structure and some others; about 1.2% of the full set was active somewhere.
procasp7 counter: counter-screen: procaspase-7 (human) activation; activation, % at 8.5 µM; 0.093% of 330,000 active; recombinant procaspase-7, Ac-DEVD-pNA absorbance 405 nm; D23A/D198A/D206A triple mutant, cannot self-cleave; scale: DMSO 0, 5 µM enzyme 100; P55210;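 active means percent activation above the screen-wide mean plus 3 SD, cut at about 25% in these data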
Target sequence (P55210 whole entry D23A/D198A/D206A): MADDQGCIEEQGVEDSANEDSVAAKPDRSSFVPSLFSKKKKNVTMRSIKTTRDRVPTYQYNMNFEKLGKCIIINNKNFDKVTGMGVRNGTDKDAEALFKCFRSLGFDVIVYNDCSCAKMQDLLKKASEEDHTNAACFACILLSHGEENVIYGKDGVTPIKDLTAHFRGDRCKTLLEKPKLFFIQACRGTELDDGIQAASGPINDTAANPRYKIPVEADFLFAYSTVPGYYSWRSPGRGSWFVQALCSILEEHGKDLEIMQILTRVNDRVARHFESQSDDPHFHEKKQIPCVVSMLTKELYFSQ
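Detection: p-Nitroaniline absorbance at 405 nm, read at 0 and 120 min; system: Uncleavable procaspase-7 mutant enzyme; evaluation: % activation from two-timepoint absorbance difference, scaled to controls; times: 1 h enzyme–compound preincubation and 2 h substrate reaction, both 25 °C; buffer or medium: Zinc-free HEPES pH 7.4 with 300 mM NaCl, 0.01% Triton X-100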
PP1 inh: PP1-alpha (human) inhibition in PP5 counter-screen; inhibition, % at 6.7 µM; P62136; purified PP1alpha, OMFP fluorescence; 0.9% of 320,000 active;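 active means inhibition above the mean inhibition of all tested compounds plus 3 SD, computed separately for each screening campaign, cut at about 15% in these data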
proCasp3 act: procaspase-3 (human) activation; 0.11% of 330,000 active; P42574; activation, % at 8.5 µM; recombinant procaspase-3 D3A, Ac-DEVD-pNA absorbance 405 nm;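 active means activation above the mean of all tested compounds plus 3 SD, cut at about 21% in these data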;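 further: 0% = DMSO alone and 100% = DMSO wells spiked with extra 5 µM PC-3 D3A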
Target sequence (P42574 whole entry D9A/D28A/D175A): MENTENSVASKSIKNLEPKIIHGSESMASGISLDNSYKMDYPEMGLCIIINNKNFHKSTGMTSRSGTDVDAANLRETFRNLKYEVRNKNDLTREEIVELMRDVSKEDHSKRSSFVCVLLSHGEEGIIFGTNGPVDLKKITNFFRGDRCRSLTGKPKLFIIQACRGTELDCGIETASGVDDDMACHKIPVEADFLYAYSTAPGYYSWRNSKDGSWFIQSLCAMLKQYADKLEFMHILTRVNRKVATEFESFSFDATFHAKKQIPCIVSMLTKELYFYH
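Test system: Procaspase-3 D3A mutant; medium: Zinc-free HEPES/NaCl buffer with 0.01% Triton X-100 at pH 7.4; reagent: DEVD-pNA substrate; doses: one concentration, 8.5 µM nominal, 0.8% DMSO; times: 1 h preincubation plus 2 h reaction at 25 °C; signal: Epi-absorbance at 405 nm of released p-nitroaniline, 0 and 120 min; replicates: singlicate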
PP5 inh: inhibitors of human protein phosphatase 5 (PP5). P53041. 0.18% of 320,000 active. inhibition, % at 6.7 µM. purified PP5c, OMFP substrate fluorescence. AID 1987;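 active means inhibition above the campaign's mean inhibition across all tested compounds plus 3 SD, cut at about 9.5% in these data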;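 further: 0% = DMSO only and 100% = 100 µM cantharidin control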
PP5 inh confirm: confirmation of human PP5 phosphatase inhibitors | shares compounds with PP5 inh | Purified PP5, fluorogenic phosphatase substrate, fluorescence | inhibition, % at 6.7 µM | 22% of 460 active; in the data active means inhibition above about 9.5%
PP1 counter 3x: PP1 phosphatase inhibition, counter-screen for PP5 inhibitors | shares compounds with PP5 inh | PP1 enzyme, fluorescent phosphatase substrate | inhibition, % at 6.7 µM | 4% of 460 active; in the data active means inhibition above about 16%
* hit, by the source's call; nt = no result given.

SMILES	procasp7 counter	PP1 inh	proCasp3 act	PP5 inh	PP5 inh confirm	PP1 counter 3x
Cc1ccc(NC(=O)CN(C)C(=O)c2cccnc2Nc2cccc(C(F)(F)F)c2)cc1	-3	10	7	11*	9	10
CC(=O)Nc1ccc(NC(=O)C2CCCN(C(=O)c3ccc(Cl)cc3)C2)cc1 (stereo unspecified)	5	0	-5	-1	nt	nt
COc1ccccc1NC(=O)Nc1nc(CC(=O)Nc2ccc(F)c(F)c2)cs1	3	-1	10	9.9*	3	2
C(=N\Nc1nc2ccccc2[nH]1)/c1c[nH]c2ccccc12	-2	2	9	5	nt	nt
O=C(Nc1ccc(F)cc1)C1CCCO1 (stereo unspecified)	6	-4	5	1	nt	nt
Cc1ccc2c(c1)C(=O)C(=O)N2Cc1ccc(Cl)cc1	-2	nt	9	nt	nt	nt
CC(C)C[C@H](NC(=O)c1nc[nH]c1C(=O)NCC(=O)OC(C)(C)C)C(=O)OCc1ccccc1	0	9	15	12*	9	9
COc1cc(C(C)=O)ccc1COc1ccc(C(=O)O)cc1OC	0	-1	7	11*	-1	-1
Cc1cc(C)c(OCC(=O)Nc2nc(-c3ccccn3)cs2)c(C)c1	0	11	2	6	nt	nt
CC(C)C(=O)Nc1nnc(SCC(=O)Nc2ccc3c(c2)OCCO3)s1	3	-10	-3	13*	-5	-2
CCc1ccc(C(=O)NNC(=S)Nc2ccc(S(N)(=O)=O)cc2)s1	4	-1	-5	14*	-2	1
CCOc1ccc(C(=O)OCC(=O)NC2CCCC2)cc1OCC	6	-1	-1	0	nt	nt
COc1cc(Br)c(C(=O)c2nccc3cc(OC)c(OC)cc23)cc1OC	1	-3	0	14*	43*	6
COc1ccc(-c2cnnn2-c2ccc([N+](=O)[O-])cc2)cc1	-1	2	4	4	nt	nt
Cc1nn(Cc2c(F)c(F)c(F)c(F)c2F)c(C)c1NC(=O)c1ccc(COc2ccc(Cl)cc2Cl)o1	-3	10	3	10*	3	2
CC(C)OC(=O)C1CC(C)(O)C(=O)C(C(=O)OC(C)C)C1c1ccc([N+](=O)[O-])cc1 (stereo unspecified)	1	-3	2	1	nt	nt
CCNc1nc(Nc2ccc(C)c(Cl)c2)c2cnn(C)c2n1	1	6	8	10*	0	3
O=C(CCNS(=O)(=O)c1ccc(Br)cc1)NCCCSc1ccccc1	5	-3	10	2	nt	nt
Cc1cccnc1NC(=O)C1CC(=O)N(c2ccc3c(c2)OCCO3)C1 (stereo unspecified)	5	-1	1	0	nt	nt
Cn1cc(C[C@H](NC(=O)OC(C)(C)C)C(=O)N[C@@H](CO)Cc2ccccc2)c2ccccc21	4	2	4	2	nt	nt
CCOC(=O)c1c(NC(=O)C2C3CCC(O3)C2C(=O)O)sc2c1CCCC2 (stereo unspecified)	1	9	-5	14*	11*	7
CCCCn1c(N)c(N(CC(C)C)C(=O)c2ccco2)c(=O)[nH]c1=O	3	-8	7	-3	nt	nt
NC(=O)CC(NC(=O)c1ccccc1)c1ccc(NCCc2cccc(F)c2)c([N+](=O)[O-])c1 (stereo unspecified)	4	5	-2	3	nt	nt
COc1cc(C=O)ccc1OC(=O)Nc1ccccc1	4	-2	-9	12*	-3	-2
O=[N+]([O-])c1ccc(Nc2nc(N/N=C/c3cccc(F)c3)nc(N3CCCC3)n2)cc1	9	8	7	1	nt	nt
SMILES	procasp7 counter	PP1 inh	proCasp3 act	PP5 inh	PP5 inh confirm	PP1 counter 3x
COc1cccc(C(=O)OCC(=O)Nc2sc3c(c2C(N)=O)CCC3)c1O	3	8	1	0	nt	nt
O=C(CSc1nnc(-c2ccc(O)cc2)n1Cc1ccco1)c1ccccc1	10	3	7	1	nt	nt
COc1ccc(C(=O)Nc2ccc(S(=O)(=O)Nc3nccc(C)n3)cc2)cc1	6	-3	2	0	nt	nt
N#CC1(NC(=O)CSc2n[nH]c(-c3ccccc3)n2)CCCCC1	6	-5	3	-2	nt	nt
CN(CC(=O)Nc1ccccc1Br)C(=O)C(Cc1ccccc1)NC(=O)c1ccccc1 (stereo unspecified)	-4	-2	5	4	nt	nt
COc1ccc(N(CC(=O)N2CCC(C(N)=O)CC2)S(=O)(=O)c2ccccc2)cc1	0	-2	9	-1	nt	nt
COC(=O)c1c(C)oc2ccc(OC(=O)c3cccs3)cc12	2	1	12	1	nt	nt
O=[N+]([O-])c1ccc(N(c2ccccc2)c2ccccc2)cc1	-27	-2	-16	9.9*	-2	-1
O=C(COc1cccnc1[N+](=O)[O-])c1ccc(Cl)s1	-40	8	-29	11*	-4	2
Nc1ccc(N=Nc2ccccc2O)c(N)c1	-12	-11	-12	12*	1	-2
COC(=O)c1[nH]c(C)c(/C(O)=C2\C(=O)C(=O)N(CCN3CCOCC3)C2c2ccccc2OC)c1C (stereo unspecified)	-5	2	2	11*	1	0
CC1(C)Cc2cccc(OCC(=O)Nc3cccnc3Cl)c2O1	0	1	-7	16*	-3	3
S=C(NC1CCCCC1)N1CCOCCOCCN(C(=S)NC2CCCCC2)CCOCC1	12	1	-8	9.8*	0	1
O=C1CC(C(=O)N2CCc3ccccc32)CN1c1cccc(C(F)(F)F)c1 (stereo unspecified)	-4	-3	3	0	nt	nt
CC(=O)N(CN1C(=O)c2ccc([N+](=O)[O-])cc2C1=O)c1cccc(C(=O)O)c1	-7	0	8	23*	-2	-4
COc1ccc(-c2cc(-c3c(O)c(OC)c4occc4c3OC)[nH]n2)cc1	-8	-3	-4	11*	1	2
O=C(c1ccccc1NS(=O)(=O)c1ccc([N+](=O)[O-])cc1[N+](=O)[O-])N1O[C@@H]2C=C[C@H]1C2	-4	nt	-6	nt	nt	nt
CC(C)(C)OC(=O)NCCCC[C@H](NC(=O)c1[nH]cnc1C(=O)Nc1ccccc1)C(=O)OC(C)(C)C	7	7	10	11*	8	8
Cc1ccc(S(=O)(=O)N2CCN(S(=O)(=O)c3c(C)n[nH]c3C)CC2)cc1C	5	2	8	16*	3	2
Oc1ccc(/C=N\Nc2cc(N3CCOCC3)nc(N3CCOCC3)n2)c(O)c1	-11	0	4	14*	36*	0
CCn1c(SCC(=O)c2ccc(O)c(O)c2)nnc1-c1ccc(C)cc1	0	-5	-3	0	nt	nt
O=C(Cc1cccs1)N1CCN(S(=O)(=O)c2ccc(Cl)c(C(F)(F)F)c2)CC1	-2	1	5	1	nt	nt
O=C(Nc1ccn(Cc2c(F)c(F)cc(F)c2F)n1)c1ccc(COc2ccc(Cl)cc2Cl)o1	-1	7	0	9.8*	1	2
O=C(Nc1ccc(OCC(F)(F)C(F)F)c(C(F)(F)F)c1)c1ccccc1O	-6	2	6	11*	6	5
Cc1ccc(C)c(S(=O)(=O)N2CCCCC2CCNC(=O)C(=O)NCc2ccccc2)c1 (stereo unspecified)	4	-1	6	2	nt	nt
CCn1cc(C(=O)N[C@H](C(=O)NCCN2CCOCC2)C(C)C)c(=O)c2cc3c(cc21)OCO3	13	1	-2	1	nt	nt
